# From PubChem BioAssay
# PERK inh: blocks human PERK kinase; 220,000 compounds, 0.17% hits; CHO PERK-DD fusion, SEAP luminescence translation reporter; inhibition, % at 5.6 µM; Q9NZJ5;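 active = inhibition above the mean inhibition of all tested compounds plus 3 SD, set separately per screening campaign, cut at about 2.9% in these data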;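 note: PERK kinase domain activated by AP20187 dimerizer at 100 nM; 0% = DMSO with dimerizer and 100% = rapamycin at 8.4 µM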
# Target sequence (Q9NZJ5 whole entry, looked up, the tested form may be a part): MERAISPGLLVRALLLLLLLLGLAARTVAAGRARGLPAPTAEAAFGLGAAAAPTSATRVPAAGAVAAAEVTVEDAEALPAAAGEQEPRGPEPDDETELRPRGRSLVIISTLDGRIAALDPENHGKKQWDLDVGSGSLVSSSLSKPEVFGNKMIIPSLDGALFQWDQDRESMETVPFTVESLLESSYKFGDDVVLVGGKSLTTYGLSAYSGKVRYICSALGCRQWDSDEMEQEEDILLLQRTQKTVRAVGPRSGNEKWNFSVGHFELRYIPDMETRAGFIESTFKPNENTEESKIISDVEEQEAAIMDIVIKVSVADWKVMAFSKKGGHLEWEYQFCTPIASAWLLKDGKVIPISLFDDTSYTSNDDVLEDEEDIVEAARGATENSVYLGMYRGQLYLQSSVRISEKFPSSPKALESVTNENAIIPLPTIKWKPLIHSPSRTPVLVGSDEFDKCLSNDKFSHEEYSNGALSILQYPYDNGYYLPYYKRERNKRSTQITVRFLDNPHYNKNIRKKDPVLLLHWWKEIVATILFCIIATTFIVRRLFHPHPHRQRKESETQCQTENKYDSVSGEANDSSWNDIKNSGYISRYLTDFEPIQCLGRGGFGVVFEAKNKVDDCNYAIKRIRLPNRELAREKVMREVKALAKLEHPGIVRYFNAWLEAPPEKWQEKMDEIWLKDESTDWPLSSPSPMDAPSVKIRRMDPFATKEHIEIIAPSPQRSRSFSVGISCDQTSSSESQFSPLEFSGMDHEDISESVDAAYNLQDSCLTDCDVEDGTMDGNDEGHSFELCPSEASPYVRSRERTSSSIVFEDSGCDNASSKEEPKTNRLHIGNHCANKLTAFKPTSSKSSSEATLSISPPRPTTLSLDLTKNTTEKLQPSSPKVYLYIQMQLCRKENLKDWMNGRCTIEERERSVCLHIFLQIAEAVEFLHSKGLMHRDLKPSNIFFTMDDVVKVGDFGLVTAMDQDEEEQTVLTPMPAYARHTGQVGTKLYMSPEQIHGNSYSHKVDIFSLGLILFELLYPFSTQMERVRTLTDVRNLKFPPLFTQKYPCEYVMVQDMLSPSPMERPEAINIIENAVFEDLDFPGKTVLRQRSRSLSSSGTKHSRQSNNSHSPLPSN
# HSV augment: increases HSV replication in cells; HSV replication augmentation in cells, fold increase; maximum fold increase; 220,000 compounds, 0.005% hits; AID 1956; in the data active = maximum fold increase above about 1.5; tested in PC3 cells
# Dynein transport: dynein cargo transport inhibition; 3617.4 mouse cells, GR-EGFP nuclear translocation imaging; test concentration mostly 20 µM; stimulated with dexamethasone, 1 µM; hits give low values; z-score, hits read low; AID 1381; 220,000 compounds, 0.47% hits;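 active = plate z-score of nuclear minus cytoplasmic receptor signal below a set negative limit, without overly bright fluorescence or cell loss, cut at about -3.5 in these data, passing the limit was not always enough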;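 note: z-score of nuclear minus cytoplasmic ring GR-EGFP intensity difference per well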
#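 medium = tetracycline-free induction medium containing charcoal-stripped FBS | probe or stimulus = dexamethasone, 1.0 µM final | timing = 48 h induction, then 1 h compound, then 30 min agonist, 37 °C | detection = automated 10x imaging of fixed Hoechst-stained cells | read-out basis = nuclear versus cytoplasmic GR-EGFP signal, averaged per well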
# Autophagy HCS: alters autophagy in cells; MEF GFP-LC3 puncta imaging; test concentration mostly 10 µM; calls only at 10 µM (by protocol); 190,000 compounds, 0.98% hits; AID 463193;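 active = percentage of spot-positive cells more than 3 SD above its plate mean, without a fluorescence outlier flag or 80% toxicity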;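 note: spot-positive cell cutoff set from DMSO-treated cells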
# Tb hexokinase: blocks Trypanosoma brucei hexokinase 1 activity. recombinant TbHK1, G6PDH-coupled NADH A340. inhibition, % at 10 µM. 220,000 compounds, 0.11% hits;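 active = inhibition of 50% or more in the single-dose primary screen; inactive = inhibition below 50%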
# HKDC1 inh: blocks human hexokinase HKDC1 activity; recombinant HKDC1, G6PDH/diaphorase resazurin coupled fluorescence; inhibition, % at 20 µM; 340,000 compounds, 0.16% hits;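 active = inhibition above about 35% when tested at 20 µM, limit read from the data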;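 note: plate controls were DMSO wells with enzyme for no effect and DMSO wells lacking enzyme for full effect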
#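 Test system: HK5 enzyme. Quantity: 5 µg/mL HK5 final. Reagent: glucose and ATP substrates. Schedule: 90 min reaction incubation at room temperature, dark. Technique: resazurin-to-resorufin fluorescence via G6PDH and diaphorase coupling, 525/613 nm. Control set: DMSO wells with and without enzyme mix.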
# G6PDH counter: counter-screen for TbHK1 inhibitors: Leuconostoc G6PDH inhibition. purified G6PDH, NADH absorbance, 1 h. 210 compounds, 7% hits. inhibition, % at 10 µM. shares compounds with Tb hexokinase. AID 2516;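 active = at least 50% inhibition in the glucose-6-phosphate dehydrogenase coupled counterscreen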
# TbHK1 confirm: T. brucei hexokinase 1 inhibition, rescreen. 210 compounds, 10% hits. inhibition, % at 10 µM. recombinant TbHK1, G6PDH-coupled NADH A340 absorbance. shares compounds with Tb hexokinase;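 active = inhibition of at least 50% in both of the two screening runs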;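 note: 0% and 100% set by the maximum and minimum signal control wells on each plate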
# * marks the source's active call; other numbers are inactive results; i = inactive; nt = no result shown; ! = not active in a repeat. Rows were chosen to be rich in hits. Some 1.2% of all compounds tested hit in one or more screens of this group.
SMILES,PERK inh,HSV augment,Dynein transport,Autophagy HCS,Tb hexokinase,HKDC1 inh,G6PDH counter,TbHK1 confirm
Cc1oc(-c2ccccc2F)nc1CSCC(=O)NCc1ccc2c(c1)OCO2,-1,i,-1.1,i,61*,-11,-21,0
C=CCNC(=O)CC(C)C(CCCCC)C(=O)O (configuration not stated),1,i,-0.06,i,50*,-11,-9,3
O=C(CNC(=O)c1cccc([N+](=O)[O-])c1)NC1CCCc2ccccc21 (configuration not stated),nt,nt,nt,nt,nt,0,nt,nt
O=C(Nc1c(F)cccc1F)c1ccc2c(c1)CCN2S(=O)(=O)c1ccccc1,nt,nt,nt,nt,nt,-1,nt,nt
CC(C)(CNC(=O)Cc1ccc(Br)cc1)N1CCOCC1,nt,nt,nt,nt,nt,-6,nt,nt
Cc1ccc(CNC(=O)CCS(=O)(=O)c2ccc(Br)cc2)cc1,1,i,2.5,i,68*,-4,-3,79*
CCC(C)NC(=O)c1cn(CC)c2ccc(S(=O)(=O)N(C)C)cc2c1=O (configuration not stated),0,i,-0.46,nt,-19,7,nt,nt
CC(=O)/C=C(/C)NC(Cc1c[nH]c2ccccc12)C(=O)O (configuration not stated),0,i,-0.091,i,51*!,1,-17,-3
COc1ccc(C2=CCCC2)c(OC)c1,nt,nt,nt,nt,nt,0,nt,nt
CN(C)C(=O)[C@H]1C[C@H]1[C@@H](O)[C@H](CO)NC(=O)[C@H](COCc1ccccc1)NC(=O)OC(C)(C)C,nt,nt,nt,nt,nt,-1,nt,nt
O=S1(=O)N=C(N2CCOCC2)c2ccccc21,2,i,-0.36,i,57*,-4,-9,-1
CC12CCC(C(=O)NC(c3ccccc3)c3ccccc3)(OC1=O)C2(C)C (configuration not stated),-1,i,1.1,i,61*,4,-7,4
O=C1CN(C(=O)COC(=O)CCC(=O)c2ccc(Cl)cc2)c2ccccc2N1,nt,nt,nt,nt,nt,-6,nt,nt
COc1ccc(NC2=NC3(CCCCC3)N=C(N)N2)cc1,1,i,0.17,i,62*,-9,19,13
CC(OC(=O)CCOc1ccccc1)C(=O)NC1CC1 (configuration not stated),nt,nt,nt,nt,nt,-2,nt,nt
O=C(c1cc(S(=O)(=O)N2CCOCC2)c(Cl)cc1Cl)N1CCCCC1,-1,i,0.047,i,4,-2,nt,nt
COc1ccc(C(=O)C(CN2CCOCC2)c2ccccc2)cc1 (configuration not stated),0,i,-3.4,i,-1,7,nt,nt
CC1(C)Cc2c(C#N)c(N)sc(=S)c2CO1,0,i,0.051,i,73*,-8,101*,68*
CCN(CC)CCCN1C(=O)c2oc3ccccc3c(=O)c2C1c1cccnc1 (configuration not stated),1,i,-0.41,i,54*,1,-17,-10
Cc1cccc(C(=O)NCC(=O)NCC2COc3ccccc3O2)c1 (configuration not stated),nt,nt,nt,nt,nt,-4,nt,nt
O=C(COc1ccc(Br)cc1)NNC(=S)NC(=O)c1ccccc1[N+](=O)[O-],2,i,-0.023,i,61*,-14,-20,-6
NC(=O)C1CCN(C(=O)c2cc(S(=O)(=O)N3CCOCC3)c(Cl)cc2Cl)CC1,1,i,-0.45,i,69*,-3,-8,-3
CC1(C)OC(=O)C(=CNc2ncccn2)C(=O)O1,1,i,-0.3,i,52*,-5,-27,-25
CN1C(=O)C(Cl)(Cl)C(=O)c2ccccc21,1,i,-1.1,i,75*,-7,33,33
COCCNC(=O)CN(C)S(=O)(=O)c1ccc(Br)cc1,0,i,1.7,i,3,-6,nt,nt
SMILES,PERK inh,HSV augment,Dynein transport,Autophagy HCS,Tb hexokinase,HKDC1 inh,G6PDH counter,TbHK1 confirm
COc1ccc(CCN(CC(=O)NCc2ccc(F)cc2)C(=O)c2snc(C(N)=O)c2N)cc1OC,nt,nt,nt,nt,nt,-3,nt,nt
CN(C)c1ccc(C(=S)N2CCOCC2)cc1,0,i,0.56,i,69*,-5,-20,-30
COC(=O)CCC(=O)OC1(C)C(=O)C2=CN(Cc3ccc(OC)cc3)C(c3ccc(OC)cc3)=CC2=C(Br)C1=O (configuration not stated),nt,i,nt,nt,nt,32,nt,nt
N#Cc1cc(Sc2ccccn2)c(Sc2ccccn2)cc1C#N,-1,i,0.048,i,58*,1,-12,-9
Cc1nnc(NC(=O)CCC(=O)N2CCN(S(=O)(=O)c3cc([N+](=O)[O-])ccc3C)CC2)s1,nt,nt,nt,nt,nt,-3,nt,nt
O=C(COc1ccc(Br)cc1F)Nc1nnc(C2CC2)s1,nt,nt,nt,nt,nt,3,nt,nt
CCOC(=O)/C(C#N)=C\c1ccc(OC)c(OC)c1,1,i,-0.71,i,-26,-5,nt,nt
S=C(NNc1ccnc2cc(Cl)ccc12)Nc1ccc(Cl)cc1Cl,1,i,-0.83,nt,61*,-23,109*,60*
CC1CN(CCOc2ccccc2C(C)C)CC(C)O1 (configuration not stated),nt,nt,nt,nt,nt,0,nt,nt
COc1ccc(CCNC(=O)C2CCCCC2C(=O)O)cc1OC (configuration not stated),1,i,-0.41,i,59*,nt,-5,3
CCN(CCCNC(=O)CC(C(=O)N1CCc2ccccc21)n1ccnc1)c1ccccc1 (configuration not stated),-2,i,0.62,i,56*,-11,-28,-7
c1ccc(CN=C2NN=C(c3ccccc3)CS2)cc1,0,i,0.28,i,-8,-14,nt,nt
CC(O)c1nc2ccc(Cc3ccc4nc(C(C)O)[nH]c4c3)cc2[nH]1 (configuration not stated),2,i,-0.73,i,55*,0,-5,-7
CCCCn1c(NC(=S)Nc2ccccc2)nc2ccccc21,0,i,-0.29,i,62*,-32,-33,-37
O=C(NC1CCCCC1)C1CCN(S(=O)(=O)N2CCOCC2)CC1,0,i,1.2,i,58*,-7,-13,2
Cc1ccc(S(=O)(=O)N2CCN(C(=S)NCC3CCCO3)CC2)cc1 (configuration not stated),nt,nt,nt,nt,nt,-4,nt,nt
Cc1ccc(S(=O)(=O)NNC(=S)NC(=O)c2ccc([N+](=O)[O-])cc2)cc1,1,i,0.15,i,78*,-25,-26,10
Cc1ccccc1-n1c(SCC(=O)Nc2ccccc2Cl)nc2n[nH]c(C)c2c1=N,nt,nt,nt,nt,nt,1,nt,nt
COc1ccc(CC(=O)OCC(=O)Nc2cc(Cl)ccc2C)cc1,nt,nt,nt,nt,nt,0,nt,nt
Cc1ccc(S(=O)(=O)N2CCCC2)cc1C(=O)NCc1ccccn1,nt,nt,nt,nt,nt,0,nt,nt
